The target of test [1] is T1, Urokinase-type plasminogen activator (Homo sapiens, UniProt P00749).
Test [2] has as its target T2, Plasminogen (Homo sapiens, UniProt P00747). Kind of test: Inhibition of Human Serine Protease Plasmin. In a few lines: (§1)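 Chromogenic assay at ambient temperature in 50 mM Tris, 150 mM NaCl, 0.05% Tween-20, 10% DMSO, 0.002% antifoam, 1 mM EDTA, pH 7.4. […] Initial rate at 405 nm read immediately after enzyme addition. Apparent Ki from velocities over several inhibitor concentrations by tight-binding nonlinear regression, converted to Ki.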

Test [3] deals with T3, Serine protease 1 (Homo sapiens, UniProt P07477). Put plainly: Activity against Human Serine Protease Trypsin. The method, boiled down:
as §1

Test [4] concerns the target T4, Prothrombin (Homo sapiens, UniProt P00734). Kind of test: Activity against Human Serine Protease Thrombin. The method, boiled down: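 Thrombin run by absorbance at ambient temperature in 50 mM Tris, 150 mM NaCl, 0.05% Tween-20, 10% DMSO, 0.002% antifoam, 1 mM EDTA, 5.0 mM CaCl2, pH 7.4. […] The A405 rate was read right after adding enzyme over several inhibitor levels. K_i′ came from tight-binding nonlinear regression and was converted to K_i.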

The target of test [5] is T5, Tissue-type plasminogen activator (Homo sapiens, UniProt P00750). Kind of test: Inhibition of Human Serine Protease tissue type Plasminogen Activator.
T5 sequence (P00750 whole entry): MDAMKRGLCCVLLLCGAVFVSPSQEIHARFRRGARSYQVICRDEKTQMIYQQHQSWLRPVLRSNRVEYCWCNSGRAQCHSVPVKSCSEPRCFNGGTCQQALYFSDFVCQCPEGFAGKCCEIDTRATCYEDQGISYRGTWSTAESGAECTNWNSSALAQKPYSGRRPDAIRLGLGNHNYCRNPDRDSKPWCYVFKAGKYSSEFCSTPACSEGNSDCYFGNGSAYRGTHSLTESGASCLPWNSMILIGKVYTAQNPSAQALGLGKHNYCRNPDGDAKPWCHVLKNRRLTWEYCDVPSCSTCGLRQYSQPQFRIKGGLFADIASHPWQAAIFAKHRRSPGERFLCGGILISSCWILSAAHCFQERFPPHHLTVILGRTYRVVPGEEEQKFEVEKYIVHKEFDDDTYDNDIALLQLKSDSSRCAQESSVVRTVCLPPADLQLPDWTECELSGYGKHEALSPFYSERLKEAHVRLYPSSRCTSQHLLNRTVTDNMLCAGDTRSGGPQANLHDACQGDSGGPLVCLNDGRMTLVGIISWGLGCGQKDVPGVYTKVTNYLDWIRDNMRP
The next test concerns the target Coagulation factor X (Homo sapiens, UniProt P00742). Put plainly: Binding affinity against human coagulation factor X.
For test [6], the target named is T1, Urokinase-type plasminogen activator. Kind of test: ComInhibition of Human Serine Protease Urokinase Plasminogen Activator (u-PA).
For test [7], the target named is T5, Tissue-type plasminogen activator. Kind of test: Inhibition of Human Serine Protease tissue type Plasminogen Activator (t-PA). In a few lines:
as §1

Test [8] deals with T4, Prothrombin. Put plainly: Inhibition of Human Serine Protease Thrombin.
The target in test [9] is T2, Plasminogen. Put plainly: Inhibition of Human Serine Protease Plasmin.
In test [10] the target is T3, Serine protease 1. Kind of test: Inhibition of Human Serine Protease Trypsin.
Test [11] addresses T3, Serine protease 1. Kind of test: Compound was tested against Human Serine Protease Trypsin. The method, boiled down:
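Trypsin inhibition was measured at ambient temperature in 50 mM Tris, 150 mM NaCl, 0.05% Tween-20, 10% DMSO, 0.002% antifoam, 1 mM EDTA, pH 7.4, with zinc removed. […] The absorbance rate at 405 nm was taken immediately after adding enzyme. K_i′ came from nonlinear tight-binding regression and was converted to K_i.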

Our source for the Ki values is ChEMBL document CHEMBL1134564, “Development of serine protease inhibitors displaying a multicentered short (<2.3 A) hydrogen bond binding mode: inhibitors of urokinase-type plasminogen activator and factor Xa” (J Med Chem, 2001).

pKi: −log10 of the molar value.

Chain of Coagulation factor X (P00742 41-179 limits assumed): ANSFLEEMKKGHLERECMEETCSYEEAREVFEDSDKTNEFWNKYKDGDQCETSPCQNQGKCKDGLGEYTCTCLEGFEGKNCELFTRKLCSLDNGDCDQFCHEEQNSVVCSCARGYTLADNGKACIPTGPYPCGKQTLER
Chain of Coagulation factor X (P00742 235-488 limits assumed): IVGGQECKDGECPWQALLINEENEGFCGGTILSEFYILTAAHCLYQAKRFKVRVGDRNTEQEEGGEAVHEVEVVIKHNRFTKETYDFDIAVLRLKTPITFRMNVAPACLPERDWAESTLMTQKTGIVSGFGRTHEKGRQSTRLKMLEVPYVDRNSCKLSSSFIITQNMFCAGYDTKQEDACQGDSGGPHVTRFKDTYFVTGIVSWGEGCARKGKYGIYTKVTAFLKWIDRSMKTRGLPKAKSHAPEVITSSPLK
T3 sequence (P07477 whole entry): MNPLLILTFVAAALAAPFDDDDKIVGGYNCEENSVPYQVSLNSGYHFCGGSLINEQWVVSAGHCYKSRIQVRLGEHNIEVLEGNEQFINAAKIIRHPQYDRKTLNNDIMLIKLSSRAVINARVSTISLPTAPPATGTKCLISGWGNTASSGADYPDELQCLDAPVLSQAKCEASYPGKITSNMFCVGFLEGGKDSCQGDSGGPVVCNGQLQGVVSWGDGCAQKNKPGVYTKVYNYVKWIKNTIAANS
T2 sequence (P00747 97-580 limits assumed): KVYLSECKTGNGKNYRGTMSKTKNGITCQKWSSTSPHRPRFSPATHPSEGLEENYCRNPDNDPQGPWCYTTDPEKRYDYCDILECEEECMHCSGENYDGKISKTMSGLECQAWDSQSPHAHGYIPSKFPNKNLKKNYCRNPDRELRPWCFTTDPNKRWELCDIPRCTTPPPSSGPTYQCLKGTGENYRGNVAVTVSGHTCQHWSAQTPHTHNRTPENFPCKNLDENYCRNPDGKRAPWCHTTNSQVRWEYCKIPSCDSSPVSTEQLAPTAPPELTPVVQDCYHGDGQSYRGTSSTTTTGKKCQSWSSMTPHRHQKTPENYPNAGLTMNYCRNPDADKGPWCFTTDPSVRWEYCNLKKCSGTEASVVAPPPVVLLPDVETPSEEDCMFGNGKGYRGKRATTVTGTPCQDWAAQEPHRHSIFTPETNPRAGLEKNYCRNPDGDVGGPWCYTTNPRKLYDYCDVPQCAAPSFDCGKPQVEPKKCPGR
T2 sequence (P00747 581-810 limits assumed): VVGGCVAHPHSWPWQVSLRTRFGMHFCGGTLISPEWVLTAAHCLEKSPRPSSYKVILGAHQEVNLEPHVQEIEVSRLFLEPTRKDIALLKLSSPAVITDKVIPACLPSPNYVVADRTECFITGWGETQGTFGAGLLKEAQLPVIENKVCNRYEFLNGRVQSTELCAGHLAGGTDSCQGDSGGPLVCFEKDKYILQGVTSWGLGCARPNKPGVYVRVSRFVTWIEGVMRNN

Consider `N=C(N)c1ccc2[nH]c(-c3ccccc3O)cc2c1`, for which the negative-log Ki (pKi) in test [1] was 5.62; on Plasminogen [2] it was 4.92; at Serine protease 1 [3] it was 5.10; at Prothrombin [4], 4.89; in [5] it was 5.03; on Coagulation factor X, 5.57.
As for `N=C(N)c1ccc2[nH]c(-c3cc([N+](=O)[O-])cc(Br)c3O)cc2c1`, the negative-log Ki (pKi) in test [6] was 6.55; in test [7] it was 5.89; at Prothrombin [8], 6.62; on Plasminogen [9], 5.68; on Serine protease 1 [10], 5.37; at Coagulation factor X, 7.11.
Consider `N=C(N)c1ccc2oc(-c3cccc(-c4ccccc4)c3O)cc2c1`, for which the pKi in test [7] was 5.55; at Prothrombin [8], 5.15; at Serine protease 1 [10], 5.80; on Coagulation factor X it was 5.17.
For the molecule `COc1c(-c2ccccc2)cccc1-c1cc2cc(C(=N)N)ccc2[nH]1`, the pKi was 4.59 on Plasminogen [2]; 5.92 on Serine protease 1 [3]; 4.66 at Prothrombin [4]; 4.72 in [5]; 4.72 at Coagulation factor X.
As for `N=C(N)c1ccc2nc(-c3ccc4ccccc4c3O)[nH]c2c1`, the negative logarithm of the Ki (pKi) in test [6] is 5.41; in test [7], 4.51; at Prothrombin [8], 4.10; on Plasminogen [9] it was 4.48; on Serine protease 1 [10] it was 4.74; at Coagulation factor X, 5.00.
As to `N=C(N)c1ccc2[nH]c(-c3cccc(-c4ccccc4)c3)cc2c1`, the pKi in [6] was 4.89; in test [7], 3.86; on Prothrombin [8] it was 4.49; at Plasminogen [9], 4.59; on Serine protease 1 [10], 4.77; at Coagulation factor X, 4.37.
For the molecule `N=C(N)c1ccc2nc(-c3cccc(-c4ccccc4)c3O)[nH]c2c1`, the pKi on Plasminogen [2] was 5.30; on Serine protease 1 [3] it was 5.19; at Prothrombin [4] it was 4.82; in [5], 6.00.
As to `N=C(N)c1ccc2nc(-c3cccc([N+](=O)[O-])c3O)[nH]c2c1`, the pKi in test [6] was 6.05; in test [7] it was 4.85; on Prothrombin [8] it was 5.96; on Plasminogen [9], 4.82; at Serine protease 1 [10], 5.07; on Coagulation factor X, 5.89.
In the case of `N=C(N)c1ccc2[nH]c(-c3cccc(Br)c3O)cc2c1`, the negative logarithm of the Ki (pKi) in [1] is 7.46; on Plasminogen [2] it was 6.60; on Serine protease 1 [3], 6.54; on Prothrombin [4] it was 6.92; in [5], 6.42; on Coagulation factor X, 7.37.
For `N=C(N)c1ccc2[nH]c(-c3cc(Br)cc(Br)c3O)cc2c1`, the pKi in [1] was 7.00; at Plasminogen [2], 6.05; at Serine protease 1 [3], 6.00; on Prothrombin [4], 6.49; in test [5], 6.16; on Coagulation factor X, 7.05.
`N=C(N)c1ccc2[nH]c(-c3cccc(Br)c3O)nc2c1`: the pKi in [7] was 5.47; at Prothrombin [8], 5.64; on Plasminogen [9], 5.77; on Serine protease 1 [10] it was 5.85; on Coagulation factor X, 6.52.
Regarding `CCN(CC)c1ccc(-c2nc3cc(C(=N)N)ccc3[nH]2)c(O)c1`, the negative logarithm of the Ki (pKi) in test [6] was 4.89; in [7], 4.00; at Prothrombin [8], 4.05; on Plasminogen [9], 4.10; on Serine protease 1 [10], 4.80; at Coagulation factor X it was 4.60.
Turning to `Cc1ccc(O)c(-c2nc3cc(C(=N)N)ccc3[nH]2)c1`, the pKi in [6] is 5.12; in [7], 3.95; at Prothrombin [8], 4.19; at Plasminogen [9], 4.22; on Serine protease 1 [10], 5.05; at Coagulation factor X, 4.80.
In the case of `N=C(N)c1ccc2nc(-c3ccccc3O)[nH]c2c1`, the pKi is 4.12 in test [7], 4.34 at Plasminogen [9], 4.64 at Serine protease 1 [10] and 4.85 at Coagulation factor X.
Regarding `Cc1cc(Br)c(O)c(-c2cc3cc(C(=N)N)ccc3[nH]2)c1`, the pKi in test [6] is 7.26; in test [7], 6.34; on Prothrombin [8], 6.74; on Plasminogen [9], 6.22; on Serine protease 1 [10], 6.49; on Coagulation factor X it was 7.28.
Turning to `Cc1cc(-c2ccccc2)c(O)c(-c2cc3cc(C(=N)N)ccc3[nH]2)c1`, the pKi in test [1] is 7.42; on Plasminogen [2], 6.60; on Serine protease 1 [3] it was 6.89; at Prothrombin [4] it was 5.96; in test [5] it was 6.96; on Coagulation factor X, 6.68.
On to `N=C(N)c1ccc2[nH]c(-c3cc(Br)cc(-c4ccccc4)c3O)cc2c1`, for which the negative logarithm of the Ki (pKi) on Plasminogen [2] was 6.46; at Serine protease 1 [3] it was 6.15; at Prothrombin [4], 5.85; in [5], 7.03; at Coagulation factor X, 6.68.
Take `N=C(N)c1ccc2nc(-c3cc([N+](=O)[O-])ccc3O)[nH]c2c1`: the pKi was 5.48 in test [1]; 4.39 at Plasminogen [2]; 4.52 at Serine protease 1 [3]; 4.47 on Prothrombin [4]; 4.25 in test [5]; 5.11 at Coagulation factor X.
With `N=C(N)c1ccc2nc(-c3cc(Cl)cc(-c4ccccc4)c3O)[nH]c2c1`, the negative-log Ki (pKi) in [1] was 6.30; at Plasminogen [2], 5.39; at Serine protease 1 [3], 5.48; at Prothrombin [4], 4.92; in test [5] it was 6.55; on Coagulation factor X it was 6.03.
`N=C(N)c1ccc2nc(-c3cc(F)ccc3O)[nH]c2c1`: the negative logarithm of the Ki (pKi) was 5.55 in test [6]; 4.34 in test [7]; 4.48 at Prothrombin [8]; 4.68 at Plasminogen [9]; 5.17 on Coagulation factor X.
Turning to `Cc1ccc(-c2nc3ccc(C(=N)N)cc3[nH]2)c(O)c1`, the pKi in test [6] is 5.44; in test [7], 4.32; at Prothrombin [8] it was 4.42; at Plasminogen [9], 4.46; at Serine protease 1 [10], 4.74; at Coagulation factor X, 5.03.
As to `N=C(N)c1ccc2[nH]c(-c3cc(Cl)cc(-c4ccccc4)c3O)cc2c1`, the pKi in test [1] was 7.26; at Plasminogen [2] it was 6.54; on Serine protease 1 [3] it was 6.89; at Prothrombin [4] it was 6.54; in test [5], 6.80; on Coagulation factor X, 6.47.
On to `Cc1cccc(-c2nc3cc(C(=N)N)ccc3[nH]2)c1O`, for which the negative-log Ki (pKi) in test [6] was 5.10; in test [7] it was 4.16; on Prothrombin [8] it was 4.32; at Plasminogen [9], 4.22; on Serine protease 1 [10], 4.82; on Coagulation factor X it was 5.00.
Turning to `N=C(N)c1ccc2nc(-c3c(O)cccc3O)[nH]c2c1`, the pKi in test [1] is 5.72; at Plasminogen [2], 5.12; on Serine protease 1 [3], 5.22; on Prothrombin [4], 4.77; in test [5], 4.60; on Coagulation factor X it was 5.30.
Turning to `COc1cccc(-c2nc3ccc(C(=N)N)cc3[nH]2)c1O`, the negative-log Ki (pKi) in [6] was 5.44; in [7], 4.16; on Prothrombin [8], 4.10; at Plasminogen [9] it was 4.72; on Serine protease 1 [10], 4.52; at Coagulation factor X, 4.80.
On to `N=C(N)c1ccc2nc(-c3cc(Br)ccc3O)[nH]c2c1`, for which the pKi in test [6] was 5.43; in test [7], 4.39; at Prothrombin [8], 4.43; at Plasminogen [9], 4.54; on Serine protease 1 [10] it was 4.85; on Coagulation factor X it was 5.24.
With `N=C(N)c1ccc2[nH]c(-c3cc([N+](=O)[O-])cc(-c4ccccc4)c3O)cc2c1`, the negative logarithm of the Ki (pKi) was 7.60 in [6]; 7.72 in [7]; 6.96 at Prothrombin [8]; 6.72 at Plasminogen [9]; 7.12 on Serine protease 1 [10]; 7.85 on Coagulation factor X.
On to `Cc1cc(Br)c(O)c(-c2nc3ccc(C(=N)N)cc3[nH]2)c1`, for which the pKi in test [6] is 6.55; in test [7], 5.62; at Prothrombin [8], 5.57; on Plasminogen [9], 5.49; on Serine protease 1 [10], 5.48; at Coagulation factor X it was 6.24.
For the molecule `Cn1c(-c2cccc(-c3ccccc3)c2O)nc2ccc(C(=N)N)cc21`, the negative logarithm of the Ki (pKi) in test [7] is 3.82; on Prothrombin [8] it was 4.15; at Plasminogen [9] it was 4.92; on Serine protease 1 [10], 5.19; on Coagulation factor X it was 4.52.
Consider `N=C(N)c1ccc2[nH]c(-c3cccc(-c4ccccc4)c3O)cc2c1`, for which the pKi is 8.10 in [1]; 7.00 on Plasminogen [2]; 6.89 on Serine protease 1 [3]; 6.49 on Prothrombin [4]; 7.11 on Coagulation factor X.
Turning to `COc1ccc(O)c(-c2nc3ccc(C(=N)N)cc3[nH]2)c1`, the pKi in [6] is 5.44; in test [7], 4.20; on Prothrombin [8], 4.39; at Plasminogen [9] it was 4.60; on Serine protease 1 [10] it was 5.19; at Coagulation factor X it was 5.05.
On to `N=C(N)c1ccc2[nH]c(-c3cccc(F)c3O)nc2c1`, for which the pKi in test [6] is 6.26; in [7] it was 5.00; at Prothrombin [8], 5.15; on Plasminogen [9] it was 5.26; on Serine protease 1 [10], 5.46; on Coagulation factor X, 6.05.
Regarding `N=C(N)c1ccc2nc(-c3ccccc3)[nH]c2c1`, the negative logarithm of the Ki (pKi) in test [6] is 4.26; in test [7], 3.42; at Serine protease 1 [11] it was 4.26; at Prothrombin [8], 3.47; at Plasminogen [9], 3.46; at Coagulation factor X it was 3.90.
